2 compounds from ChEMBL document CHEMBL2331084, “Synthesis and evaluation of oxime derivatives as modulators for amyloid beta-induced mitochondrial dysfunction” (Eur J Med Chem, 2013) can be followed below.

Data set [1] is described as follows: Cytotoxicity against mouse […] cells assessed as cell viability at 10 uM after 24 hrs by MTT assay. The note with it: read-out: Activity. The data set is classed as cell-based. Background: Formazan colour is commonly taken as a measure of viable cells.
Data set [2] concerns HT-22. The data set is described as follows: Neuroprotective activity against in mouse HT22 cells assessed as inhibition of amyloid beta-induced toxicity at 10 uM incubated for 10 mins prior to amyloid beta-challenge measured after 24 hrs by MTT assay. The data set is classed as functional. The method, boiled down:
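HT-22 mouse hippocampal cells (DMEM, 10% FBS), 5000 per well, seeded a day before. Compound solution at 10 μM added 10 min before amyloid beta 1–42 solution at 10 μM, then 24 h at 37 °C. MTT 2 h, then acidified Triton/isopropanol for 1 h at RT, A570. Vehicle subtracted; % inhibition versus Aβ-treated vehicle; viability from wells without Aβ.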

Data set [3] can be described thus: Cytotoxicity against mouse […] cells assessed as cell viability at 5 uM. The format is cell-based. The note with it: HT22 cells, read-out: Activity.
Data set [4] relates to HT-22. In words: Inhibition of mPTP in mouse HT22 cells assessed as recovery in amyloid beta-suppressed ATP level at 5 uM incubated for 10 mins prior to amyloid beta-challenge measured for 7 hrs relative to control. The data set is classed as cell-based. Also on record: scale not given: the % may be the effect or the level left. Summed up: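 HT-22 mouse hippocampal cells, grown in DMEM with 10% FBS at 37 °C and 5% CO2, were seeded the day before. Compound (10 µM solution) added 10 min before amyloid beta 1-42 (10 µM solution), then 7 h at 37 °C. Lysates normalised to equal protein by BCA, and ATP measured with a luciferase kit. % recovery is relative to the amyloid-treated vehicle. Viability is from ATP without amyloid beta.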

Data set [5] in a line: Cmax in Sprague-Dawley rat at 3 mg/kg, ip. The format is ADME, organism-based. More on the design: dose 3 mg/kg, route intraperitoneal. The note with it: in vivo.
Data set [6] in a line: Tmax in Sprague-Dawley rat at 3 mg/kg, ip. The note with it: in vivo. More on the design: dose 3 mg/kg, route intraperitoneal. The format is ADME, organism-based.
A short description of data set [7]: Terminal half life in Sprague-Dawley rat at 3 mg/kg, ip. The data set is classed as ADME, organism-based. Also on record: dose 3 mg/kg, route intraperitoneal. As to conditions: in vivo, read-out: beta t1/2.
A short description of data set [8]: AUClast in Sprague-Dawley rat at 3 mg/kg, ip. The data set is classed as ADME, organism-based. More on the design: dose 3 mg/kg, route intraperitoneal, time 0 - last. As to conditions: plasma.
Data set [9] can be described thus: AUC (0 to infinity) in Sprague-Dawley rat at 3 mg/kg, ip. The note with it: plasma. More on the design: dose 3 mg/kg, route intraperitoneal, time infinity. The format is ADME, organism-based.
Data set [10] in a line: Ratio of drug uptake in brain to drug uptake in plasma in ICR mouse at 10 mg/kg, po. The data set is classed as ADME, organism-based. More on the design: dose 10 mg/kg, route oral. The note with it: read-out: BPR.
Data set [11] in a line: Tmax in ICR mouse at 10 mg/kg, po. As to conditions: in vivo. Also on record: dose 10 mg/kg, route oral. The data set is classed as ADME, organism-based.
Data set [12] in a line: Cmax in ICR mouse at 10 mg/kg, po. Also on record: dose 10 mg/kg, route oral. As to conditions: in vivo. The data set is classed as ADME, organism-based.
The nature of data set [13]: AUClast in ICR mouse at 10 mg/kg, po. The data set is classed as ADME, organism-based. More on the design: time 0 - last, dose 10 mg/kg, route oral. The note with it: plasma.
A short description of data set [14]: Metabolic stability in human liver microsomes at 1 uM after 30 mins by LC/MS analysis. As to conditions: read-out: Stability. The data set is classed as ADME, Microsome. The method, boiled down: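 Pooled human liver microsomes (0.5 mg/mL protein), compound at 1 μM, 1.2 mM NADPH, 100 mM phosphate pH 7.4, 37 °C with shaking for 30 min, in duplicate. Stopped with ice-cold acetonitrile containing internal standard, centrifuged, supernatant analysed by LC–MS/MS for % remaining.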

The subject of another data set is Plasma. In words: (§1) Metabolic stability in rat plasma at 0.5 ug/ml after 2 hrs by LC/MS analysis. The format is ADME, cell-free. The note with it: 2 h. Summed up:
(§2)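 Drug-free rat plasma spiked from acetonitrile stock to 0.5 μg/mL, held at 37 °C with shaking for 0, 15, 30, 60 and 120 min. Quenched with 2 volumes of acetonitrile containing carbamazepine internal standard, centrifuged, supernatant quantified by LC–MS/MS.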

For data set [15], the system named is HT-22. In words: Inhibition of mPTP in mouse HT22 cells assessed as reduction in amyloid beta-induced mitochondrial membrane damage at 10 uM incubated for 10 mins prior to amyloid beta-challenge measured every 1 hr for 3 hrs by JC-1 based fluorometric analysis. The data set is classed as cell-based. More on the design: scale not given: the % may be the effect or the level left. The method, boiled down:
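HT-22 cells, 30,000 per well, seeded a day earlier, loaded with 7.5 μM JC-1 (final) in phenol red-free Opti-MEM for 1 h 15 min at 37 °C, then PBS-washed. Compound solution at 10 μM for 10 min at 37 °C, then amyloid beta 1–42 solution at 10 μM. Red (ex/em 530/580) and green (485/530) fluorescence read hourly for 3 h. Green/red ratio change normalised to vehicle as 100%.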

The nature of data set [16]: Cmax in Sprague-Dawley rat at 10 mg/kg, po. The data set is classed as ADME, organism-based. More on the design: dose 10 mg/kg, route oral. The note with it: in vivo. Summed up:
(§3)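 Male Sprague-Dawley rats dosed 10 mg/kg iv (n = 3) or orally (n = 4). Carotid blood sampled at 0, 1 min (iv only), 5 min, 15 min, 0.5, 1, 2, 4, 6 and 8 h. Plasma analysed by LC-MS/MS after acetonitrile precipitation with internal standard (LLOQ 5 ng/mL). Parameters from non-compartmental analysis. Values are mean ± SD.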

Data set [17] is described as follows: AUClast in Sprague-Dawley rat at 10 mg/kg, po. The data set is classed as ADME, organism-based. Also on record: time 0 - last, dose 10 mg/kg, route oral. As to conditions: plasma. Summed up:
(§4)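 Male Sprague Dawley rats received 10 mg/kg intravenously (n = 3) or orally (n = 4). Blood was drawn via the carotid artery at 0, 1 min (IV only), 5 and 15 min, and 0.5, 1, 2, 4, 6 and 8 h. Plasma was precipitated with acetonitrile containing internal standard and analysed by LC–MS/MS (LLOQ 5 ng/mL). Parameters came from non-compartmental analysis; AUClast used the trapezoidal rule. Values are mean ± SD.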

Data set [18] can be described thus: Terminal half life in Sprague-Dawley rat at 10 mg/kg, po. The format is ADME, organism-based. Also on record: dose 10 mg/kg, route oral. As to conditions: in vivo, read-out: beta t1/2. Summed up:
as §3

Data set [19] can be described thus: AUC (0 to infinity) in Sprague-Dawley rat at 10 mg/kg, po. The format is ADME, organism-based. Also on record: time infinity, dose 10 mg/kg, route oral. As to conditions: plasma.
Data set [20] is described as follows: Ratio of drug uptake in brain to drug uptake in plasma in Sprague-Dawley rat at 10 mg/kg, iv. The format is ADME, organism-based. More on the design: dose 10 mg/kg, route intravenous. The note with it: read-out: BPR. The method, boiled down:
(§5)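 Male Sprague-Dawley rats given 10 mg/kg iv or orally. Brain-to-plasma concentration ratio taken 2 h after dosing. Concentrations measured by LC-MS/MS.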

Data set [21] can be described thus: Apparent volume of distribution at steady state in Sprague-Dawley rat at 10 mg/kg, iv. The note with it: in vivo, read-out: Vdss(app). Also on record: dose 10 mg/kg, route intravenous. The format is ADME, organism-based. The method, boiled down: as §3
Data set [22] in a line: Clearance in Sprague-Dawley rat at 10 mg/kg, iv. The note with it: in vivo. More on the design: dose 10 mg/kg, route intravenous. The format is ADME, organism-based. The method, boiled down: as §3
Data set [23] is described as follows: Cmax in Sprague-Dawley rat at 10 mg/kg, iv. As to conditions: in vivo. The format is ADME, organism-based. More on the design: dose 10 mg/kg, route intravenous. The method, boiled down: as §3
Data set [24] can be described thus: Terminal half life in Sprague-Dawley rat at 10 mg/kg, iv. The note with it: in vivo, read-out: beta t1/2. The format is ADME, organism-based. More on the design: dose 10 mg/kg, route intravenous. Summed up:
as §3

Data set [25] can be described thus: AUClast in Sprague-Dawley rat at 10 mg/kg, iv. The data set is classed as ADME, organism-based. Also on record: time 0 - last, dose 10 mg/kg, route intravenous. The note with it: plasma. Summed up:
as §4

Data set [26] in a line: AUC (0 to infinity) in Sprague-Dawley rat at 10 mg/kg, iv. More on the design: time infinity, dose 10 mg/kg, route intravenous. The format is ADME, organism-based. As to conditions: plasma.
Data set [27] is described as follows: as §1. The data set is classed as ADME, cell-free. The note with it: read-out: Stability. Summed up: as §2
Data set [28] is described as follows: Ratio of drug uptake in brain to drug uptake in plasma in Sprague-Dawley rat at 10 mg/kg, po. The format is ADME, organism-based. Also on record: dose 10 mg/kg, route oral. As to conditions: read-out: BPR. The method, boiled down: as §5
Data set [29] can be described thus: Tmax in Sprague-Dawley rat at 10 mg/kg, po. The format is ADME, organism-based. More on the design: dose 10 mg/kg, route oral. As to conditions: in vivo. Summed up:
as §3

The nature of data set [30]: Clearance in Sprague-Dawley rat at 10 mg/kg, po. The format is ADME, organism-based. More on the design: dose 10 mg/kg, route oral. The note with it: in vivo. The method, boiled down:
as §3

The nature of data set [31]: Bioavailability in Sprague-Dawley rat at 10 mg/kg, po. The note with it: in vivo.

The inhibition is the relative decrease from the control value, in per cent. As a reminder, the Cmax is the maximum level reached in the sampled fluid or tissue. By Tmax is commonly meant the time at which the peak concentration occurs. The term AUC(0-t) denotes exposure summed from dosing to a finite time, without extrapolation to infinity. As a reminder, the AUC(0-inf) is the area under the concentration-time curve extrapolated to infinity. A word on the clearance: it is the volume of plasma or blood freed of the substance per unit of time. The CL/F is clearance divided by bioavailability, as obtained after extravascular dosing. As usually defined, the bioavailability is the share of a dose that reaches the circulation, judged against a reference dose that is usually intravenous.

Consider `C(=N\OC1CN2CCC1CC2)/c1ccccc1OCc1ccccc1` (stereo not drawn), for which the viability at 24 h, 10 µM in data set [1] worked out at 84%. The inhibition at 10 µM in the data set on HT-22 [2] was determined as 0%. Further, in data set [3], the viability at 5 µM stood at 92%. The Activity worked out at 13% with HT-22 [4] and 59% with HT-22 [15]. Moreover, the Cmax in data set [5] came out at 0.524 µg/mL; in data set [12] it was 0.33 µg/mL. Besides, the values for the Tmax in data set [6] and in data set [11] were 0.417 h and 5 min, respectively. For the same compound, the half-life in data set [7] is 6.1 h. Moreover, the AUC(0-t) was 0.93 µg·h/mL in data set [8] and 0.525 µg·h/mL in data set [13]. Further, the AUC(0-inf) in data set [9] is 0.99 µg·h/mL. Further, in [10], the Kp is 273. The remaining at 0.5 h, 1 µM in [14] was 85%. The Stability entry with Plasma is reported as “Stable”.

`Clc1ccc(COc2ccccc2/C=N/OC2CCN(Cc3ccccc3)C2)cc1Cl` (stereo not drawn): the figures for the Cmax in [16] and in [23] were 0.57 µg/mL and 44.5 µg/mL, respectively. In addition, the AUC(0-t) in data set [17] is 1.96 µg·h/mL; in [25], 5.89 µg·h/mL. Besides, the half-life in data set [18] is 2.92 h; in data set [24], 2.35 h. The area under the curve AUC(0-inf) is 2.39 µg·h/mL in data set [19] and 6.28 µg·h/mL in data set [26]. Besides, the Kp amounted to 14.6 in data set [20] and 0.29 in [28]. In addition, the Vd in [21] was 2.87 L/kg. For the same compound, the clearance in data set [22] turned out to be 1.68 L/h/kg. In data set [1], the viability at 24 h, 10 µM came to 129%. The inhibition at 10 µM in the data set on HT-22 [2] stood at 149%. Moreover, in data set [3], the viability at 5 µM was determined as 83%. Further, the values for the Activity with HT-22 [4] and in the data set on HT-22 [15] were 104% and 41%, respectively. In addition, the remaining at 0.5 h, 1 µM in data set [14] came to 47.8%. Besides, in [27], the remaining at 2 h, 0.5 ug/ml stood at 111%. In addition, the Tmax in [29] was 2 h. The apparent clearance CL/F in data set [30] is 4.33 L/h/kg. Further, the bioavailability in data set [31] was 38.1%.
